Assay results as given in PMC8184462 (Annals of Translational Medicine, 2021).

Experiments:
[1] = Plasma pharmacokinetics of unlabeled almonertinib and metabolite HAS-719; type: in vivo, human
Summary of the method: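 Four healthy fasted male volunteers received one oral [14C]-labeled suspension of the test compound (110 mg/50 µCi) and ate lunch 4 h after dosing. Blood (7 mL) was drawn predose and at 1–504 h, centrifuged (3,000 rpm, 10 min) and stored at –20 °C. Parent and metabolite were quantified by validated LC-MS/MS. Noncompartmental parameters are reported as mean ± SD.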

[2] = type: in vivo, human
Summary of the method: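 Urine and feces were collected until cumulative recovery exceeded 80% of dose and fell below 1% of dose per day on 2 consecutive days. Radioactivity was counted by liquid scintillation: urine directly, feces after homogenization with solvent and combustion with CO2 trapping. Each interval's excretion was expressed relative to the actual administered radioactivity (vial content minus residue), then summed cumulatively.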

[3] = tested on: T790M-mutant NSCLC cell line H1975; conditions: ref [14],[15]; cited from earlier work
[4] = tested on: T790M-mutant NSCLC cell line LU1868; conditions: ref [14],[15]; cited from earlier work
[5] = tested on: NSCLC HCC827 cell line harboring EGFR-sensitive mutants; conditions: ref [14],[15]; cited from earlier work
NSCLC = conditions: ref [15], cited from earlier work

CL/F ([1]; LC-MS/MS, single oral 110 mg/50 µCi, mean±SD): 36.8 ± 10.8 L/h
AUC(0-inf) ([1]; male, human, po, 110 mg): 3160 ng·h/mL
AUC(0-t) ([1]; male, human, po, 110 mg): 2900 ng·h/mL
Cmax ([1]; male, human, po, 110 mg): 119 ± 27.7 ng/mL
Tmax ([1]; male, human, po, 110 mg): 5.25 ± 3.2 h
Vd/F ([1]; male, human, po, 110 mg): 1270 L
half-life ([1]; male, human, po, 110 mg): 25 ± 6.41 h
Main excretion route ([2]; 0–504 hours): mainly excreted via feces
Cumulative excretion rate of drug TRA (urine + feces) ([2]; 0–504 hours after administration, % of dose): 90.19%±4.18%
Cumulative excretion rate in feces ([2]; 0–504 hours, % of dose): 84.75%±3.35%
Cumulative excretion rate in urine ([2]; 0–504 hours, % of dose): 5.44%±0.83%
Compound: C=CC(=O)Nc1cc(Nc2nccc(-c3cn(C4CC4)c4ccccc34)n2)c(OC)cc1N(C)CCN(C)C [HS-10296, almonertinib]
Growth inhibition [3]: potently inhibited the growth
Growth inhibition [4]: potently inhibited the growth
Growth inhibition [5]: potently inhibited the growth
Tolerability (NSCLC; 26 patients, 55, 110, 220, 260 mg, single or multiple dose): well tolerated
Dose linearity of metabolism (NSCLC; 55–260 mg): linear trend
Antitumor activity (NSCLC; NSCLC patients, dose-escalation cohort): preliminary antitumor activity
